# Experiments:
# Assay in all cases: NCI-60 single-dose antiproliferative screen
# Format in all cases: cell-based
# SN12C = details: Homo sapiens, 48 h, read-out: growth percent
# How it was run: (§1)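 Cells grown in RPMI 1640 with 5% FBS and 2 mM L-glutamine, plated and held 24 h at 37 °C; time-zero plates TCA-fixed. DMSO stocks were diluted in gentamicin-containing medium to a final 10^-5 M, with a DMSO-only control. Exposure 48 h, 5% CO2. Adherent cells TCA-fixed 1 h at 4 °C, stained with 0.4% SRB, solubilised in 10 mM Trizma base, read at 515 nm. Growth percent derived from ODtzero, ODtest and ODctrl.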
# HS 578T = details: Homo sapiens, 48 h, read-out: growth percent
# How it was run: (§2)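 NCI-60 protocol. Lines were grown in RPMI 1640 with 5% FBS and 2 mM L-glutamine, plated and incubated 24 h at 37 °C; time-zero plates were TCA-fixed. The test compound was dissolved in DMSO, diluted in medium with 50 μg/mL gentamicin and given once at a final 10^-5 M (DMSO control) for 48 h. Cells were fixed with cold TCA (1 h, 4 °C) and stained with 0.4% SRB in 1% acetic acid for 10 min. Dye was dissolved in 10 mM Trizma base and read at 515 nm. Growth percent was calculated from time-zero, test and control ODs.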
# CAKI-1 = details: Homo sapiens, CAKI-1, 48 h, read-out: growth percent
# How it was run: as §2
# SK-MEL-2 = details: Homo sapiens, SK-MEL-2, 48 h, read-out: growth percent
# How it was run: as §1
# SF-268 = details: Homo sapiens, SF-268, 48 h, read-out: growth percent
# How it was run: as §2
# SR = details: Homo sapiens, 48 h, read-out: growth percent
# How it was run: as §1
# SK-OV-3 = details: Homo sapiens, SK-OV-3, 48 h, read-out: growth percent
# How it was run: as §1
# K-562 = details: Homo sapiens, K562, 48 h, read-out: growth percent
# How it was run: as §2
# SK-MEL-5 = details: Homo sapiens, SK-MEL-5, 48 h, read-out: growth percent
# How it was run: as §1
# HT29 = details: Homo sapiens, HT-29, 48 h, read-out: growth percent
# How it was run: as §2
# NCI-H23 = details: Homo sapiens, NCI-H23, 48 h, read-out: growth percent
# How it was run: as §2
# SNB-75 = details: Homo sapiens, SNB-75, 48 h, read-out: growth percent
# How it was run: as §1
# BT-549 = details: Homo sapiens, BT-549, 48 h, read-out: growth percent
# How it was run: as §2
# RXF 393 = details: Homo sapiens, RXF 393, 48 h, read-out: growth percent
# How it was run: as §2
# U251 = details: Homo sapiens, U-251, 48 h, read-out: growth percent
# How it was run: as §1
# NCI/ADR-RES = details: Homo sapiens, 48 h, read-out: growth percent
# How it was run: as §2
# MALME-3M = details: Homo sapiens, 48 h, read-out: growth percent
# How it was run: as §2
# T-47D = details: Homo sapiens, T47D, 48 h, read-out: growth percent
# How it was run: as §1
# NCI-H322M = details: Homo sapiens, 48 h, read-out: growth percent
# How it was run: as §2
# DU-145 = details: Homo sapiens, DU-145, 48 h, read-out: growth percent
# How it was run: as §2
# SF-295 = details: Homo sapiens, SF-295, 48 h, read-out: growth percent
# How it was run: as §2
# CCRF-CEM = details: Homo sapiens, 48 h, read-out: growth percent
# How it was run: as §2
# MDA-MB-231 ATCC = details: Homo sapiens, MDA-MB-231, 48 h, read-out: growth percent
# How it was run: as §2
# SF-539 = details: Homo sapiens, SF-539, 48 h, read-out: growth percent
# How it was run: as §1
# MCF-7 = details: Homo sapiens, MCF7, 48 h, read-out: growth percent
# How it was run: as §2
# OVCAR-5 = details: Homo sapiens, OVCAR-5, 48 h, read-out: growth percent
# How it was run: as §2
# SW-620 = details: Homo sapiens, SW-620, 48 h, read-out: growth percent
# How it was run: as §1
# HOP-92 = details: Homo sapiens, HOP-92, 48 h, read-out: growth percent
# How it was run: as §2
# MDA-MB-435 = details: Homo sapiens, MDA-MB-435, 48 h, read-out: growth percent
# How it was run: as §2
# RPMI-8226 = details: Homo sapiens, RPMI-8226, 48 h, read-out: growth percent
# How it was run: as §2
# UACC-257 = details: Homo sapiens, UACC-257, 48 h, read-out: growth percent
# How it was run: as §1
# LOX IMVI = details: Homo sapiens, 48 h, read-out: growth percent
# How it was run: as §2
# SK-MEL-28 = details: Homo sapiens, SK-MEL-28, 48 h, read-out: growth percent
# How it was run: as §1
# KM12 = details: Homo sapiens, KM12, 48 h, read-out: growth percent
# How it was run: as §2
# 786-0 = details: Homo sapiens, 786-0, 48 h, read-out: growth percent
# How it was run: as §2
# UACC-62 = details: Homo sapiens, UACC-62, 48 h, read-out: growth percent
# How it was run: as §1
# NCI-H522 = details: Homo sapiens, NCI-H522, 48 h, read-out: growth percent
# How it was run: as §2
SMILES,activity at 10 µM (SN12C),activity at 10 µM (HS 578T),activity at 10 µM (CAKI-1),activity at 10 µM (SK-MEL-2),activity at 10 µM (SF-268),activity at 10 µM (SR),activity at 10 µM (SK-OV-3),activity at 10 µM (K-562),activity at 10 µM (SK-MEL-5),activity at 10 µM (HT29),activity at 10 µM (NCI-H23),activity at 10 µM (SNB-75),activity at 10 µM (BT-549),activity at 10 µM (RXF 393),activity at 10 µM (U251),activity at 10 µM (NCI/ADR-RES),activity at 10 µM (MALME-3M),activity at 10 µM (T-47D),activity at 10 µM (NCI-H322M),activity at 10 µM (DU-145),other results
"COc1cc(CNC(=O)CCCC/C=C/C(C)C)ccc1OCc1cn(-c2ccc(Br)cc2)nn1 [14k, (E)-N-(4-((1-(4-Bromophenyl)-1H-1,2,3-triazol-4-yl)methoxy)-3-methoxybenzyl)-8-methylnon-6-enamide]",83%,90.5%,74.3%,95.2%,78.9%,67.2%,74.8%,59.2%,72%,98.1%,70.2%,90.9%,88.1%,105%,75.5%,72%,103%,68.4%,90.6%,98.8%,activity at 10 µM (SF-295): 85.4%; activity at 10 µM (CCRF-CEM): 94.2%; activity at 10 µM (MDA-MB-231 ATCC): 71.3%; activity at 10 µM (SF-539): 92.4%; activity at 10 µM (MCF-7): 76.2%; activity at 10 µM (OVCAR-5): 116%; activity at 10 µM (SW-620): 94.7%; activity at 10 µM (HOP-92): 68.8%; activity at 10 µM (MDA-MB-435): 107%; activity at 10 µM (RPMI-8226): 57.4%; activity at 10 µM (UACC-257): 90.5%; activity at 10 µM (LOX IMVI): 83.7%; activity at 10 µM (SK-MEL-28): 100%; activity at 10 µM (KM12): 94.3%; activity at 10 µM (786-0): 92%; activity at 10 µM (UACC-62): 63%; activity at 10 µM (NCI-H522): 82.5%
"COc1cc(CNC(=O)CCCC/C=C/C(C)C)ccc1OCc1cn(-c2ccc(C#N)cc2)nn1 [14j, (E)-N-(4-((1-(4-Cyanophenyl)-1H-1,2,3-triazol-4-yl)methoxy)-3-methoxybenzyl)-8-methylnon-6-enamide]",98.3%,95%,74.6%,98.4%,90.9%,76.3%,88.2%,75.4%,87%,95.6%,72.1%,94.2%,91.2%,90.8%,91.2%,79.7%,102%,76.8%,95.3%,44.4%,activity at 10 µM (SF-295): 102%; activity at 10 µM (CCRF-CEM): 86.2%; activity at 10 µM (MDA-MB-231 ATCC): 90.8%; activity at 10 µM (SF-539): 94.5%; activity at 10 µM (MCF-7): 103%; activity at 10 µM (OVCAR-5): 95.3%; activity at 10 µM (SW-620): 98%; activity at 10 µM (HOP-92): 80.5%; activity at 10 µM (MDA-MB-435): 108%; activity at 10 µM (RPMI-8226): 65.4%; activity at 10 µM (UACC-257): 94.3%; activity at 10 µM (LOX IMVI): 78.2%; activity at 10 µM (SK-MEL-28): 105%; activity at 10 µM (KM12): 91.5%; activity at 10 µM (786-0): 91.7%; activity at 10 µM (UACC-62): 81.8%; activity at 10 µM (NCI-H522): 88.2%
"COc1cc(CNC(=O)CCCC/C=C/C(C)C)ccc1OCc1cn(-c2ccc(C(F)(F)F)cc2)nn1 [14g, (E)-N-(3-Methoxy-4-((1-(4-(trifluoromethyl)phenyl)-1H-1,2,3-triazol-4-yl)methoxy)benzyl)-8-methylnon-6-enamide]",65.6%,70.7%,85.8%,95.1%,87.8%,70.4%,91.3%,76.3%,97.1%,79%,94.6%,49.7%,80.4%,90.2%,46.7%,48.2%,99.7%,84.5%,96.2%,62.2%,activity at 10 µM (SF-295): 90.9%; activity at 10 µM (CCRF-CEM): 68.8%; activity at 10 µM (MDA-MB-231 ATCC): 75.2%; activity at 10 µM (SF-539): 81.9%; activity at 10 µM (MCF-7): 80.7%; activity at 10 µM (OVCAR-5): 96.6%; activity at 10 µM (SW-620): 41.3%; activity at 10 µM (HOP-92): 13.8%; activity at 10 µM (MDA-MB-435): 107%; activity at 10 µM (RPMI-8226): 53.4%; activity at 10 µM (UACC-257): 98.2%; activity at 10 µM (LOX IMVI): 60.3%; activity at 10 µM (SK-MEL-28): 107%; activity at 10 µM (KM12): 81.2%; activity at 10 µM (786-0): 2.94%; activity at 10 µM (UACC-62): 84.3%; activity at 10 µM (NCI-H522): 75.6%
